From ChEMBL document CHEMBL4622955, “Phenyltriazole-functionalized sulfamate inhibitors targeting tyrosyl- or isoleucyl-tRNA synthetase” (Bioorg Med Chem, 2020)
pKi: −log10 of the molar value. Calls of active or inactive are those of the source. The calls are words filed in the database; no cut-off is given here.

Experiments:
[1] = tested on: Mycobacterium tuberculosis; assay: Antimicrobial activity against Mycobacterium tuberculosis at 64 uM by resazurin dye based assay; format: functional, organism-based
Procedure, shortened: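 Non-pathogenic Mycobacterium tuberculosis strain, part of a broader antimicrobial panel; compounds tested up to a maximum concentration of 64 μM.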

Candida albicans = assay: Antimicrobial activity against Candida albicans at 64 uM by resazurin dye based assay; format: functional, organism-based
[2] = biological target: Isoleucine--tRNA ligase (Escherichia coli K-12) (UniProt P00956); assay: (§1) Inhibition of Escherichia coli BL21(DE3) ileRS overexpressed in Escherichia coli Rosetta2(DE3) assessed as reduction in tRNA aminoacylation at 0.5 uM preincubated with enzyme and substrate for 10 mins prior to ATP addition using 14C-labeled isoleucine and tRNA as substrate by liquid scintillation counting method
Procedure, shortened: (§2)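 Radiolabeled aminoacylation with 10 nM IleRS, 25 μM 14C-isoleucine, 500 μM ATP and total E. coli tRNA at 2 mg/mL final. Activity normalized to enzyme without inhibitor. Triplicate measurements.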

Staphylococcus aureus = assay: Antimicrobial activity against Staphylococcus aureus at 64 uM by resazurin dye based assay; format: functional, organism-based
[3] = biological target: Isoleucine--tRNA ligase (Escherichia coli K-12) (UniProt P00956); assay: as §1, with “1” for “0.5”; procedure, shortened: as §2
Escherichia coli = assay: Antimicrobial activity against Escherichia coli at 64 uM by resazurin dye based assay; format: functional, organism-based
Isoleucine--tRNA ligase = Isoleucine--tRNA ligase (Escherichia coli K-12, UniProt P00956); assay: as §1, with “aminoacylation” for “aminoacylation at 0.5 uM”; conditions: read-out: Ki(app); procedure, shortened: as §2
[4] = biological target: T1, Tyrosine--tRNA ligase (Escherichia coli (strain K12)) (UniProt P0AGJ9); assay: as §1, with “TyrRS” for “ileRS”, “5” for “0.5”, “tyrosine” for “isoleucine”
T1 sequence (whole entry): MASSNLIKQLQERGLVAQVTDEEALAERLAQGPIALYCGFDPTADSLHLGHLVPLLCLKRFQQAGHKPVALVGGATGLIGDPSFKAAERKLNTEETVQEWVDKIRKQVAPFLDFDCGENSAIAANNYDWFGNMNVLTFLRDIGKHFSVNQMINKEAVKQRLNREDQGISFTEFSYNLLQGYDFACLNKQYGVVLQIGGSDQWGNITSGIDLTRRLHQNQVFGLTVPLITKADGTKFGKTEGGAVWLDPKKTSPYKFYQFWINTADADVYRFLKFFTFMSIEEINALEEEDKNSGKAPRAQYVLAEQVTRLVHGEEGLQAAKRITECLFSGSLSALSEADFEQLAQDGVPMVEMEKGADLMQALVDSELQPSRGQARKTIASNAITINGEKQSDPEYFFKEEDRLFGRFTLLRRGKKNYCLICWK
Procedure, shortened: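 TyrRS counterpart of the radiolabeled aminoacylation assay, with test compounds at 5 μM.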

Isoleucine--tRNA ligase (Escherichia coli K-12), sequence (P00956 whole entry): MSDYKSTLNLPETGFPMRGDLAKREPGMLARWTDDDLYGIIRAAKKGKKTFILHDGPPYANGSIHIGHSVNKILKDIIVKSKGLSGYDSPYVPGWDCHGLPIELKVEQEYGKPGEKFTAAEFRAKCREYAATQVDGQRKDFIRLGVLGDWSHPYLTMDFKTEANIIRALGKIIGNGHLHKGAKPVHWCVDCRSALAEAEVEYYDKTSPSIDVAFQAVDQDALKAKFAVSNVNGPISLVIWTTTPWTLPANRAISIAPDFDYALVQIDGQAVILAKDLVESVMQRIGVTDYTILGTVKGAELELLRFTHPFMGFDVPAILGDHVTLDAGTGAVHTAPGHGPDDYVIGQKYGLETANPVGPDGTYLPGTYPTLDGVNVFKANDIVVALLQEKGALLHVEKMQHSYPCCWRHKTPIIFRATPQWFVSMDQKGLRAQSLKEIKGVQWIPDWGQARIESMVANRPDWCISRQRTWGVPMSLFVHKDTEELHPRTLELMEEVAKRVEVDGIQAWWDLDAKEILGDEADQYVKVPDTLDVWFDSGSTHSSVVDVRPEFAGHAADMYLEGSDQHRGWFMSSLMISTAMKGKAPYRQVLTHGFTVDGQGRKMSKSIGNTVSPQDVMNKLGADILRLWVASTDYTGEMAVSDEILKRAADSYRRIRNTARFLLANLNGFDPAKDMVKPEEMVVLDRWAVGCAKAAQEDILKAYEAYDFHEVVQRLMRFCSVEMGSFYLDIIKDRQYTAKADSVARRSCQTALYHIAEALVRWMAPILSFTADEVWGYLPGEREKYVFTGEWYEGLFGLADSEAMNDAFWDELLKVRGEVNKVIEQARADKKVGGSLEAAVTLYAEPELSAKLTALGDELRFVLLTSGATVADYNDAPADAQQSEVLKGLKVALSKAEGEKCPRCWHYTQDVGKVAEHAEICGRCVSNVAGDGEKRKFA
Isoleucine--tRNA ligase, sequence (P00956 whole entry): as above

With CC[C@H](C)[C@H](N)C(=O)NS(=O)(=O)OC[C@H]1OC[C@@H](CCCn2cc(-c3ccccc3)nn2)[C@H](O)[C@@H]1O the Activity [1] was “inactive”, the Activity (Candida albicans) was “inactive” and the inhibition [2] was “Active”. The Activity (Staphylococcus aureus) was “inactive”, the inhibition [3] was “Active” and the Activity (Escherichia coli) was “inactive”. For the same molecule, the pKi (Isoleucine--tRNA ligase) was 7.06.

In the case of CC[C@H](C)[C@H](N)C(=O)NS(=O)(=O)OC[C@H]1OC[C@@H](CCn2nnc(-c3ccccc3)n2)[C@H](O)[C@@H]1O, the Activity [1] was “inactive”, the Activity (Candida albicans) was “inactive” and the Activity (Staphylococcus aureus) was “inactive”. The inhibition [3] was “Active” and the Activity (Escherichia coli) was “inactive”.

In the case of CC[C@H](C)[C@H](N)C(=O)NS(=O)(=O)OC[C@H]1OC[C@@H](CCn2cc(-c3ccccc3)nn2)[C@H](O)[C@@H]1O, the Activity [1] was “inactive”, the Activity (Candida albicans) was “inactive” and the Activity (Staphylococcus aureus) was “inactive”. The inhibition [3] was “Active” and the Activity (Escherichia coli) was “inactive”.

N[C@@H](Cc1ccc(O)cc1)C(=O)NS(=O)(=O)OC[C@H]1OC[C@@H](CCn2nnc(-c3ccccc3)n2)[C@H](O)[C@@H]1O was tested, and the Activity [1] was “inactive”, the Activity (Candida albicans) was “inactive” and the inhibition [4] was “inactive”. For the same molecule, the Activity (Staphylococcus aureus) was “inactive” and the Activity (Escherichia coli) was “inactive”.

N[C@@H](Cc1ccc(O)cc1)C(=O)NS(=O)(=O)OC[C@H]1OC[C@@H](CCn2cc(-c3ccccc3)nn2)[C@H](O)[C@@H]1O was tested, and the Activity [1] was “inactive”, the Activity (Candida albicans) was “inactive” and the inhibition [4] was “inactive”. The Activity (Staphylococcus aureus) was “inactive” and the Activity (Escherichia coli) was “inactive”.

For N[C@@H](Cc1ccc(O)cc1)C(=O)NS(=O)(=O)OC[C@H]1OC[C@@H](OCCn2cc(-c3ccccc3)nn2)[C@H](O)[C@@H]1O, the Activity [1] was “inactive”, the Activity (Candida albicans) was “inactive” and the inhibition [4] was “inactive”. For the same molecule, the Activity (Staphylococcus aureus) was “inactive” and the Activity (Escherichia coli) was “inactive”.

CC[C@H](C)[C@H](N)C(=O)NS(=O)(=O)OC[C@H]1OC[C@@H](OCCn2cc(-c3ccccc3)nn2)[C@H](O)[C@@H]1O was tested, and the Activity [1] was “inactive”, the Activity (Candida albicans) was “inactive” and the inhibition [2] was “Active”. The Activity (Staphylococcus aureus) was “inactive”, the inhibition [3] was “Active” and the Activity (Escherichia coli) was “inactive”. For the same molecule, the pKi (Isoleucine--tRNA ligase) was 6.94.
